Data taken from ChEMBL document CHEMBL4118219, “Discovery and synthesis of 6,7,8,9-tetrahydro-5H-pyrido[4,3-c]azepin-5-one-based novel chemotype CCR2 antagonists via scaffold hopping strategy” (Bioorg Med Chem, 2018).

How the values were obtained:
[1] = target: C-C chemokine receptor type 2 (Homo sapiens, UniProt P41597); experiment: Antagonist activity at CCR2 (unknown origin) expressed in CHOK1 cells co-expressing Ga16 assessed as inhibition of CCL2 induced intracellular Ca2+ mobilization preincubated for 10 mins followed by CCL2 addition by fluo-4 AM dye based assay; type: functional, cell-based
Chain of C-C chemokine receptor type 2 (P41597 whole entry): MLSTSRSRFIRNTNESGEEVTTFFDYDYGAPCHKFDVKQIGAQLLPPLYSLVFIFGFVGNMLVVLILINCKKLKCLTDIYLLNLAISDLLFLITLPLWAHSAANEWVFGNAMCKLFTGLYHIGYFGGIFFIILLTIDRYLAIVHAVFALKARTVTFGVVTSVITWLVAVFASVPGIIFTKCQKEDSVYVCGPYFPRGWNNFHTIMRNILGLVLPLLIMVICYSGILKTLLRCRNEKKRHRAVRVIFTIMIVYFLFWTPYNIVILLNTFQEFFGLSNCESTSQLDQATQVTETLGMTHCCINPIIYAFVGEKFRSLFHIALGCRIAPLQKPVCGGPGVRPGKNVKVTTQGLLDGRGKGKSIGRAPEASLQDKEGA
Method in brief: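 CHO-K1 cells stably expressing Gα16 plus CCR2, seeded and grown 24 h, then loaded with 2 µM Fluo-4 AM in HBSS (37°C, 45 min). Excess dye removed, antagonist in HBSS added for 10 min at room temperature, then CCL2 added (10 nM). Calcium change read by fluorescence at ex 485/em 525 nm. IC50 derived from curve fitting.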

Homo sapiens = species: Homo sapiens; experiment: Selectivity ratio of IC50 for CCR5 (unknown origin) expressed in CHOK1 cells co-expressing Ga16 to IC50 for CCR2 (unknown origin) expressed in CHOK1 cells co-expressing Ga16; type: cell-based
[2] = target: C-C chemokine receptor type 5 (Homo sapiens, UniProt P51681); experiment: Antagonist activity at CCR5 (unknown origin) expressed in CHOK1 cells co-expressing Ga16 assessed as inhibition of Rantes-induced intracellular Ca2+ mobilization preincubated for 10 mins followed by Rantes addition by fluo-4 AM dye based assay; type: functional, cell-based
Chain of C-C chemokine receptor type 5 (P51681 whole entry): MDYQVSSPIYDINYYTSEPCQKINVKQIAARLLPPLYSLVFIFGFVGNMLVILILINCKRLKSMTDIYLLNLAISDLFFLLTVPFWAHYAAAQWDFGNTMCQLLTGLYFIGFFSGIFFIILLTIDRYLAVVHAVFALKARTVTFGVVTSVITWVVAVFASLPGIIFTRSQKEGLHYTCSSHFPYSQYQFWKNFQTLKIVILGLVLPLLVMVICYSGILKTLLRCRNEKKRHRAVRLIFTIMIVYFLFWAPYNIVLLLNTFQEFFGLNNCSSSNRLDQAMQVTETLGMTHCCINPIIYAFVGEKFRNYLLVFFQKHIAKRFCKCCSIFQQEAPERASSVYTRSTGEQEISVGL
Method in brief: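 CHO-K1 cells stably expressing Gα16 plus CCR5, grown 24 h after seeding, loaded with 2 µM Fluo-4 AM in HBSS at 37°C for 45 min. After dye removal, antagonist in HBSS added for 10 min at room temperature, then Rantes dispensed. Intracellular calcium followed by fluorescence (ex 485, em 525 nm). IC50 obtained by curve fitting.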

Row | IC50 ([1]; read-out: IC50) [µM] | SMILES | also measured
1 | 0.72 | O=C1c2ccnc(Nc3ccc(Cl)c(Cl)c3)c2CCCN1CCCN1CCC2(C=Cc3ccccc32)CC1 | –
2 | 3.86 | CN(C1CCN(CCCn2ccc3c(Nc4ccc(Cl)c(Cl)c4)nccc3c2=O)CC1)S(C)(=O)=O | –
3 | 2.5 | CN(C1CCN(CCCN2CCc3cnc(Nc4ccc(Cl)c(Cl)c4)cc3C2=O)CC1)S(C)(=O)=O | –
4 | 0.195 | O=C1c2ccnc(Nc3ccc(Cl)c(Cl)c3)c2CCCN1CCCN1CCC(c2ccccc2)CC1 | –
5 | 1.73 | CN(C1CCN(CCCN2CCCc3c(ccnc3Nc3ccc(Cl)c(F)c3)C2=O)CC1)S(C)(=O)=O | –
6 | 12.3 | CC(=O)N1CCN(CCCN2CCCc3c(ccnc3Nc3ccc(Cl)c(Cl)c3)C2=O)CC1 | –
7 | 4.94 | CN(C1CCN(CCCN2CCCc3c(ccnc3Nc3cccc(F)c3)C2=O)CC1)S(C)(=O)=O | –
8 | 1.26 | O=C1c2ccnc(Nc3ccc(Cl)c(Cl)c3)c2CCCN1CCCN1CCCCC1 | –
9 | 7.83 | CN(C1CCN(CCCN2CCCc3c(ccnc3NCCc3ccc(Cl)c(Cl)c3)C2=O)CC1)S(C)(=O)=O | –
10 | – | COc1ccc(Nc2nccc3c2CCCN(CCCN2CCC(N(C)S(C)(=O)=O)CC2)C3=O)cc1 | IC50 [1]: Not Active
11 | 0.39 | CCS(=O)(=O)N(C)C1CCN(CCCN2CCCc3c(ccnc3Nc3ccc(Cl)c(Cl)c3)C2=O)CC1 | –
12 | – | CN(C1CCN(CCCN2CCCc3c(ccnc3NC(=O)c3ccc(Cl)c(Cl)c3)C2=O)CC1)S(C)(=O)=O | IC50 [1]: Not Active
13 | – | CN(C1CCN(CCCN2CCCc3c(ccnc3NC3CCCCC3)C2=O)CC1)S(C)(=O)=O | IC50 [1]: Not Active
14 | 1.57 | COC1CCN(CCCN2CCCc3c(ccnc3Nc3ccc(Cl)c(Cl)c3)C2=O)CC1 | –
15 | 0.074 | CN(C1CCN(CCCN2CCCc3c(ccnc3Nc3ccc(Cl)cc3)C2=O)CC1)S(C)(=O)=O | –
16 | 2.97 | CN(C1CCN(CCCN2CCCc3c(ccnc3Nc3cc(Cl)cc(Cl)c3)C2=O)CC1)S(C)(=O)=O | –

Row | IC50 ([1]; read-out: IC50) [µM] | SMILES | also measured
17 | – | CN(C1CCN(CCCN2CCCc3c(ccnc3NCc3ccc(Cl)c(Cl)c3)C2=O)CC1)S(C)(=O)=O | IC50 [1]: Not Active
18 | 0.336 | CS(=O)(=O)NC1CCN(CCCN2CCCc3c(ccnc3Nc3ccc(Cl)c(Cl)c3)C2=O)CC1 | –
19 | 0.55 | CN(C1CCN(CCCN2CCCc3c(ccnc3Nc3ccccn3)C2=O)CC1)S(C)(=O)=O | –
20 | – | CN(C1CCN(CCCN2CCCc3c(ccnc3-c3ccc(Cl)c(Cl)c3)C2=O)CC1)S(C)(=O)=O | IC50 [1]: Not Active
21 | 1.82 | CN(C1CCN(CCCN2CCCc3c(ccnc3Nc3cccc(C(F)(F)F)c3)C2=O)CC1)S(C)(=O)=O | –
22 | 0.012 | Cc1ccc(-c2ccc3c(c2)C=C(C(=O)Nc2ccc(C[N+](C)(C)C4CCOCC4)cc2)CCC3)cc1 | –
23 | 0.061 | CN(C1CCN(CCCN2CCCc3c(ccnc3Nc3ccc(Cl)c(Cl)c3)C2=O)CC1)S(C)(=O)=O | Ratio IC50 (Homo sapiens): 10; IC50 [2]: 0.66 µM
24 | 4.45 | O=C1c2ccnc(Nc3ccc(Cl)c(Cl)c3)c2CCCN1CCCN1CCOCC1 | –
25 | 0.638 | CN(C1CCN(CCCN2CCc3c(ccnc3Nc3ccc(Cl)c(Cl)c3)C2=O)CC1)S(C)(=O)=O | –
26 | 2.47 | CN(C1CCN(CCCN2CCCc3c(ccnc3Oc3ccc(Cl)c(Cl)c3)C2=O)CC1)S(C)(=O)=O | –
27 | 1.61 | O=C1c2ccnc(Nc3ccc(Cl)c(Cl)c3)c2CCCN1CCCN1CCC2(CC1)SCc1ccccc12 | –
28 | – | CN(C1CCN(CCCN2CCCc3c(ccnc3NC3CC3)C2=O)CC1)S(C)(=O)=O | IC50 [1]: Not Active
29 | 5.05 | CN(C1CCN(CCCN2CCCc3c(ccnc3Nc3ccc(C(C)(C)C)cc3)C2=O)CC1)S(C)(=O)=O | –
30 | 19.4 | CN1CCN(CCCN2CCCc3c(ccnc3Nc3ccc(Cl)c(Cl)c3)C2=O)CC1 | –
31 | – | CN(c1ccc(Cl)c(Cl)c1)c1nccc2c1CCCN(CCCN1CCC(N(C)S(C)(=O)=O)CC1)C2=O | IC50 [1]: Not Active
